In PMC2757176 (The Journal of biological chemistry, 2009):
Non-standard residues stand in square brackets, D forms with d. Residues, ends and D or L forms follow the SMILES beside them. *: point of attachment. Biotin = O=C1N[C@H]2[C@H](CS[C@H]2CCCCC(=O)*)N1; pY = N[C@@H](Cc1ccc(OP(=O)(O)O)cc1)C(=O)O

Tests used:
Experiment in all cases: Biacore
Format in all cases: binding
[1] = target: human LCK SH3-SH2 (Homo sapiens, UniProt P06239)
Outline: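 Recombinant human LCK SH3-SH2 (aa 58–230), N-terminal His-tagged, nickel-agarose purified, gel-filtered; concentration from A280 using a theoretical extinction coefficient. BIAcore 3000 at 37 °C: ~3000 RU streptavidin amine-coupled to CM5 captured biotinylated peptides (CD2 proline-rich peptides ~100 RU; phospho-CD244 ITSM1 ~25 RU). Protein passed at various concentrations; equilibrium binding fitted for Kd against a control flow cell.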

[2] = target: human FYN SH3-SH2 (Homo sapiens, UniProt P06241)
[3] = target: T1, human PLC-γ1 SH2 N+C (Homo sapiens, UniProt P19174); details: ratio of SPR affinities, PLC-γ1 SH2 N+C versus FYN-SH3-SH2
T1 sequence (P19174 545-749): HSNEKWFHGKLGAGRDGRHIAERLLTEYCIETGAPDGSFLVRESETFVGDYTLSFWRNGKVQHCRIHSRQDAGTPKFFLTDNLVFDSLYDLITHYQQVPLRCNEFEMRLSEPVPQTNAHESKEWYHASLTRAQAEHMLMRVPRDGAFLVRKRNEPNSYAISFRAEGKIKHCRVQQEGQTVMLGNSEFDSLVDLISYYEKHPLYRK

human FYN SH3-SH2, sequence (P06241 82-248): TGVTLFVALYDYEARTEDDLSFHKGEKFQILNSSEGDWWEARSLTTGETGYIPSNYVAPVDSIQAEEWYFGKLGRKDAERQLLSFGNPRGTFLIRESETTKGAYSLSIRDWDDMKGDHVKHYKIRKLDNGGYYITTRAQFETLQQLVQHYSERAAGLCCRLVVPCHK
human LCK SH3-SH2, sequence (P06239 58-230): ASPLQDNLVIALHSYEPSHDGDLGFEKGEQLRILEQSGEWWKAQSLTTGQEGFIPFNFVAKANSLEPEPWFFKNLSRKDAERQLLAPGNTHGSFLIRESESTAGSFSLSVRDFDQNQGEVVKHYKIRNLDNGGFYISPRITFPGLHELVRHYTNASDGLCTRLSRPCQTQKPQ

**Q.** How did the Kd [1] turn out when `CC(C)[C@H](NC(=O)[C@H](CCCNC(=N)N)NC(=O)[C@H](Cc1c[nH]cn1)NC(=O)CNC(=O)[C@@H]1CCCN1C(=O)[C@@H]1CCCN1C(=O)[C@@H]1CCCN1C(=O)[C@@H]1CCCN1C(=O)[C@H](CCCNC(=N)N)NC(=O)[C@H](Cc1c[nH]cn1)NC(=O)[C@H](CO)NC(=O)[C@@H]1CCCN1C(=O)[C@H](C)NC(=O)[C@H](CCC(N)=O)NC(=O)[C@H](CO)NC(=O)[C@H](CCCNC(=N)N)NC(=O)[C@H](Cc1c[nH]cn1)NC(=O)CNC(=O)[C@@H]1CCCN1C(=O)[C@@H]1CCCN1C(=O)[C@@H]1CCCN1C(=O)[C@@H]1CCCN1C(=O)[C@@H]1CCCN1C(=O)[C@H](Cc1c[nH]cn1)NC(=O)CCCC[C@@H]1SC[C@@H]2NC(=O)N[C@@H]21)C(=O)N[C@@H](CCC(N)=O)C(=O)O` [CD2-281-305] (Biotin-HPPPPPGHRSQAPSHRPPPPGHRVQ-OH) was run?
**A.** > 1000 µM

**Q.** How did the “FYN-SH3-SH2 binding to immobilised peptide (in words)” value ([2]; SPR, 37 °C, biotinylated peptide on streptavidin chip) turn out when “Biotin-KQFQP[pY]FIPIN-OH [CTLA-4, reference compound]” was run?
**A.** Negligible binding

**Q.** What does the source list for `CC(C)C[C@H](NC(=O)[C@@H](NC(=O)[C@H](CC(=O)O)NC(=O)[C@@H](NC(=O)[C@H](Cc1ccc(OP(=O)(O)O)cc1)NC(=O)[C@H](CC(=O)O)NC(=O)[C@H](CO)NC(=O)[C@H](CC(N)=O)NC(=O)[C@H](CO)NC(=O)[C@H](CC(N)=O)NC(=O)CCCC[C@@H]1SC[C@@H]2NC(=O)N[C@@H]21)C(C)C)C(C)C)C(=O)N1CCC[C@H]1C(=O)O` [EAT-2 127] (Biotin-NSNSD[pY]VDVLP-OH)?
**A.** FYN binding, fold weaker than to the CD244 ITSM ([2]; ratio of SPR affinities, relative to CD244 ITSM 1 peptide): ~ 5 fold; fold increase in affinity of PLC-γ1 compared with FYN binding [3]: 30 fold

**Q.** Which Kd [1] does the source give for `CC(C)C[C@H](NC(=O)[C@@H]1CCCN1C(=O)[C@@H]1CCCN1C(=O)CNC(=O)[C@H](CCCCN)NC(=O)[C@H](CCC(N)=O)NC(=O)CCCC[C@@H]1SC[C@@H]2NC(=O)N[C@@H]21)C(=O)N1CCC[C@H]1C(=O)N[C@@H](CCCNC(=N)N)C(=O)N1CCC[C@H]1C(=O)N[C@@H](CCCNC(=N)N)C(=O)N[C@H](C(=O)N[C@@H](CCC(N)=O)C(=O)N1CCC[C@H]1C(=O)N[C@@H](CCCCN)C(=O)N1CCC[C@H]1C(=O)N1CCC[C@H]1C(=O)N[C@@H](Cc1c[nH]cn1)C(=O)NCC(=O)O)C(C)C` [CD2-322] (Biotin-QKGPPLPRPRVQPKPPHG-OH) here?
**A.** > 1000 µM
